{
  "source": "ChEMBL document CHEMBL4706572",
  "about": "“Benzyl and benzoyl benzoic acid inhibitors of bacterial RNA polymerase-sigma factor interaction” (Eur J Med Chem, 2020)",
  "key": {"Streptococcus pneumoniae": {"test_system": "Streptococcus pneumoniae", "experiment": "Antibacterial activity against Streptococcus pneumoniae ATCC 49619 after 20 hrs by CLSI based-broth microdilution method", "format": "functional", "procedure,_shortened": "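Streptococci tested in Brain Heart Infusion broth. Two-fold dilutions from 256 to 0.5 μg/mL, inoculum approx. 5 × 10^5 CFU/mL. Incubated 20 h at 37 °C. MIC is the lowest concentration without visible growth.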"}, "Staphylococcus aureus [1]": {"test_system": "Staphylococcus aureus", "experiment": "Antibacterial activity against Staphylococcus aureus ATCC 25923 after 20 hrs by CLSI based-broth microdilution method", "format": "functional", "procedure,_shortened": "(§1)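 Broth microdilution in cation-adjusted Mueller-Hinton broth. Two-fold serial dilutions from 256 μg/mL down to 0.5 μg/mL. Inoculum approx. 5 × 10^5 CFU/mL. Incubated 20 h at 37 °C. MIC taken as the lowest concentration with no observable growth.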"}, "Staphylococcus aureus [2]": {"test_system": "Staphylococcus aureus", "experiment": "Antibacterial activity against Staphylococcus aureus ATCC 29213 after 20 hrs by CLSI based-broth microdilution method", "format": "functional", "procedure,_shortened": "as §1"}, "Staphylococcus aureus [3]": {"test_system": "Staphylococcus aureus", "experiment": "Inhibition of RNA polymerase in Staphylococcus aureus ATCC 29213 assessed as reduction in total protein level at 1/4 to 1/8 times MIC by fluorimetric method"}, "Staphylococcus aureus [4]": {"test_system": "Staphylococcus aureus", "experiment": "Inhibition of RNA polymerase in Staphylococcus aureus ATCC 29213 assessed as total DNA level at 1/4 to 1/8 times MIC by fluorimetric method", "procedure,_shortened": "(§2)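 S. aureus ATCC 29213 master culture started at OD600 0.1 at 37 °C with shaking at 175 rpm. At OD600 0.2 it was split and given compound or control at ¼ and ⅛ MIC, plus a drug-free culture. Cells harvested when the control reached OD600 0.6, with volumes normalized to OD600 0.6 equivalent. DNA and RNA measured by Qubit fluorometry, protein by BCA; triplicate.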"}, "Staphylococcus aureus [5]": {"test_system": "Staphylococcus aureus", "experiment": "Inhibition of RNA polymerase in Staphylococcus aureus ATCC 29213 assessed as reduction in total RNA level at 1/4 to 1/8 times MIC by fluorimetric method", "procedure,_shortened": "as §2"}, "Clostridioides difficile [6]": {"test_system": "Clostridioides difficile", "experiment": "Antibacterial activity against Clostridium difficile ribotype 027 assessed as reduction in bacterial toxin B production at sub-inhibitory concentration incubated for 48 hrs under anaerobic condition by ELISA", "format": "functional, organism-based", "procedure,_shortened": "(§3)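 Incubated anaerobically at 37 °C for 48 h. Supernatants cleared at 10,000 × g for 2 min. TcdA and TcdB quantified by commercial ELISA, normalized to drug-free control. Duplicate, with technical and biological repeats.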"}, "Clostridioides difficile [7]": {"test_system": "Clostridioides difficile", "experiment": "Antibacterial activity against Clostridium difficile ATCC 9689 assessed as reduction in bacterial toxin A production at sub-inhibitory concentration incubated for 48 hrs under anaerobic condition by ELISA", "format": "functional, organism-based", "details": "ATCC 9689 = DSM 1296", "procedure,_shortened": "as §3"}, "Clostridioides difficile [8]": {"test_system": "Clostridioides difficile", "experiment": "Antibacterial activity against Clostridium difficile ATCC 9689 assessed as reduction in bacterial toxin B production at sub-inhibitory concentration incubated for 48 hrs under anaerobic condition by ELISA", "format": "functional, organism-based", "details": "ATCC 9689 = DSM 1296", "procedure,_shortened": "as §3"}, "Clostridioides difficile [9]": {"test_system": "Clostridioides difficile", "experiment": "Antibacterial activity against Clostridium difficile ribotype 002 assessed as reduction in bacterial toxin B production at sub-inhibitory concentration incubated for 48 hrs under anaerobic condition by ELISA", "format": "functional, organism-based", "procedure,_shortened": "as §3"}, "Clostridioides difficile [10]": {"test_system": "Clostridioides difficile", "experiment": "Antibacterial activity against Clostridium difficile ribotype 002 assessed as reduction in bacterial toxin A production at sub-inhibitory concentration incubated for 48 hrs under anaerobic condition by ELISA", "format": "functional, organism-based", "procedure,_shortened": "as §3"}, "Clostridioides difficile [11]": {"test_system": "Clostridioides difficile", "experiment": "Antibacterial activity against Clostridium difficile ribotype 027 assessed as reduction in bacterial toxin A production at sub-inhibitory concentration incubated for 48 hrs under anaerobic condition by ELISA", "format": "functional, organism-based", "procedure,_shortened": "as §3"}},
  "note": "Calls of active or inactive are those of the source. No cut-off for these calls is given here.",
  "data": [
    {"smiles": "Cc1ccc(C(=O)O)c(Cc2ccc(Sc3ccc(Cl)c(Cl)c3)c([N+](=O)[O-])c2)c1", "values": [
      {"measurement": "MIC", "setting": "Streptococcus pneumoniae", "value": 4, "unit": "µg/mL"},
      {"measurement": "MIC", "setting": "Staphylococcus aureus [1]", "value": 4, "unit": "µg/mL"},
      {"measurement": "MIC", "setting": "Staphylococcus aureus [2]", "value": 4, "unit": "µg/mL"}
    ]},
    {"smiles": "O=C(O)c1ccc(Cl)cc1Cc1ccc(Sc2ccc(Cl)c(Cl)c2)c([N+](=O)[O-])c1", "values": [
      {"measurement": "MIC", "setting": "Streptococcus pneumoniae", "value": 2, "unit": "µg/mL"},
      {"measurement": "MIC", "setting": "Staphylococcus aureus [1]", "value": 8, "unit": "µg/mL"},
      {"measurement": "MIC", "setting": "Staphylococcus aureus [2]", "value": 8, "unit": "µg/mL"}
    ]},
    {"smiles": "O=C(O)c1ccc(F)cc1Cc1ccc(Sc2ccc(Cl)c(Cl)c2)c([N+](=O)[O-])c1", "values": [
      {"measurement": "MIC", "setting": "Streptococcus pneumoniae", "value": 4, "unit": "µg/mL"},
      {"measurement": "MIC", "setting": "Staphylococcus aureus [1]", "value": 8, "unit": "µg/mL"},
      {"measurement": "MIC", "setting": "Staphylococcus aureus [2]", "value": 8, "unit": "µg/mL"}
    ]},
    {"smiles": "O=C(O)c1ccc(F)cc1C(=O)c1ccc(Sc2ccc(Cl)c(Cl)c2)c([N+](=O)[O-])c1", "values": [
      {"measurement": "MIC", "setting": "Streptococcus pneumoniae", "value": 8, "unit": "µg/mL"},
      {"measurement": "MIC", "setting": "Staphylococcus aureus [1]", "value": 16, "unit": "µg/mL"},
      {"measurement": "MIC", "setting": "Staphylococcus aureus [2]", "value": 8, "unit": "µg/mL"}
    ]},
    {"smiles": "COc1ccccc1Cc1ccc(Sc2ccc(Cl)c(Cl)c2)c([N+](=O)[O-])c1", "values": [
      {"measurement": "MIC", "setting": "Streptococcus pneumoniae", "value": "> 256", "unit": "µg/mL"},
      {"measurement": "MIC", "setting": "Staphylococcus aureus [1]", "value": "> 256", "unit": "µg/mL"},
      {"measurement": "MIC", "setting": "Staphylococcus aureus [2]", "value": "> 256", "unit": "µg/mL"}
    ]},
    {"smiles": "O=C(O)c1cc(Cl)ccc1Cc1ccc(Sc2ccc(Cl)c(Cl)c2)c([N+](=O)[O-])c1", "values": [
      {"measurement": "MIC", "setting": "Streptococcus pneumoniae", "value": 4, "unit": "µg/mL"},
      {"measurement": "MIC", "setting": "Staphylococcus aureus [1]", "value": 8, "unit": "µg/mL"},
      {"measurement": "MIC", "setting": "Staphylococcus aureus [2]", "value": 8, "unit": "µg/mL"}
    ]},
    {"smiles": "O=C(O)c1ccccc1Cc1ccc(Sc2ccc(Cl)c(Cl)c2)c([N+](=O)[O-])c1", "values": [
      {"measurement": "MIC", "setting": "Streptococcus pneumoniae", "value": 16, "unit": "µg/mL"},
      {"measurement": "MIC", "setting": "Staphylococcus aureus [1]", "value": 16, "unit": "µg/mL"},
      {"measurement": "MIC", "setting": "Staphylococcus aureus [2]", "value": 16, "unit": "µg/mL"}
    ]},
    {"smiles": "CO[C@H]1/C=C/O[C@@]2(C)Oc3c(C)c(O)c4c(O)c(c(/C=N/N5CCN(C)CC5)c(O)c4c3C2=O)NC(=O)/C(C)=C\\C=C\\[C@H](C)[C@H](O)[C@@H](C)[C@@H](O)[C@@H](C)[C@H](OC(C)=O)[C@@H]1C", "values": [
      {"measurement": "inhibition", "setting": "Staphylococcus aureus [3]", "value": "inactive"},
      {"measurement": "inhibition", "setting": "Staphylococcus aureus [4]", "value": "inactive"},
      {"measurement": "inhibition", "setting": "Staphylococcus aureus [5]", "value": "Active"}
    ]},
    {"smiles": "COc1ccc(C(=O)O)c(Cc2ccc(Sc3ccc(Cl)c(Cl)c3)c([N+](=O)[O-])c2)c1", "values": [
      {"measurement": "MIC", "setting": "Streptococcus pneumoniae", "value": 8, "unit": "µg/mL"},
      {"measurement": "MIC", "setting": "Staphylococcus aureus [1]", "value": 16, "unit": "µg/mL"},
      {"measurement": "MIC", "setting": "Staphylococcus aureus [2]", "value": 8, "unit": "µg/mL"}
    ]},
    {"smiles": "O=C(O)c1cccc(C(=O)c2ccc(Sc3ccc(Cl)c(Cl)c3)c([N+](=O)[O-])c2)c1", "values": [
      {"measurement": "MIC", "setting": "Streptococcus pneumoniae", "value": "> 256", "unit": "µg/mL"},
      {"measurement": "MIC", "setting": "Staphylococcus aureus [1]", "value": "> 256", "unit": "µg/mL"},
      {"measurement": "MIC", "setting": "Staphylococcus aureus [2]", "value": 32, "unit": "µg/mL"}
    ]},
    {"smiles": "CCc1c(Cl)c(O)c(Cl)c(O)c1C(=O)O[C@H]1[C@H](O)[C@H](OC)[C@H](OC/C2=C\\C=C\\C[C@H](O)/C(C)=C/[C@H](CC)[C@@H](O[C@@H]3OC(C)(C)[C@@H](OC(=O)C(C)C)[C@H](O)[C@@H]3O)/C(C)=C/C(C)=C/C[C@@H]([C@@H](C)O)OC2=O)O[C@@H]1C", "values": [
      {"measurement": "Activity", "setting": "Clostridioides difficile [6]", "value": "Dose-dependent effect"},
      {"measurement": "Activity", "setting": "Clostridioides difficile [7]", "value": "Dose-dependent effect"},
      {"measurement": "Activity", "setting": "Clostridioides difficile [8]", "value": "Dose-dependent effect"},
      {"measurement": "Activity", "setting": "Clostridioides difficile [9]", "value": "Dose-dependent effect"},
      {"measurement": "Activity", "setting": "Clostridioides difficile [10]", "value": "Dose-dependent effect"},
      {"measurement": "Activity", "setting": "Clostridioides difficile [11]", "value": "Dose-dependent effect"}
    ]},
    {"smiles": "O=C(O)c1cc(C(F)(F)F)ccc1C(=O)c1ccc(Sc2ccc(Cl)c(Cl)c2)c([N+](=O)[O-])c1", "values": [
      {"measurement": "MIC", "setting": "Streptococcus pneumoniae", "value": 4, "unit": "µg/mL"},
      {"measurement": "MIC", "setting": "Staphylococcus aureus [1]", "value": 16, "unit": "µg/mL"},
      {"measurement": "MIC", "setting": "Staphylococcus aureus [2]", "value": 8, "unit": "µg/mL"}
    ]}
  ]
}
